Data published in ChEMBL document CHEMBL1147367, “Bioactive furanonaphthoquinones from Crescentia cujete” (J Nat Prod, 1993).
Values after ≈ are worked out from the molar mass of the structure shown.

Columns and labels:
[1] = test system: Saccharomyces cerevisiae; experiment: DNA damaging activity against DNA repair-deficient RS 322YK (rad 52Y) yeast assessed as drug level required to produce 12 mm zone of inhibition; assay type: functional
In short: (§1)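 Agar well-diffusion test on yeast: sample placed in 100 μl wells and growth-inhibition zones measured. Potency given as IC12 in μg/ml, the concentration giving a 12 mm inhibition zone. rad 52 strain RS 322 YK lacks the recombination pathway for double-strand-break repair. RS 188 N is the repair-proficient RAD+ counterpart.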

[2] = test system: Saccharomyces cerevisiae; experiment: DNA damaging activity against RS 188N (RAD+) yeast assessed as drug level required to produce 12 mm zone of inhibition; assay type: functional; in short: as §1
[3] = test system: Vero; experiment: Cytotoxicity against african green monkey Vero cells; assay type: cell-based; conditions: Chlorocebus sabaeus
In short: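 Vero cells exposed to compound for 72 h; viability read by XTT staining; IC50 given in μg/ml.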

SMILES | IC12 [1] | IC12 [2] | IC50 [3]
CC(O)c1cc2c(o1)C(=O)c1cccc(O)c1C2=O (stereo not given) | 3 µg/mL | 10 µg/mL | 0.21 µg/mL (≈ 0.813 µM)
CC(O)c1cc2c(o1)C(=O)c1ccccc1C2=O (stereo not given) | 14 µg/mL | 180 µg/mL | 0.41 µg/mL (≈ 1.69 µM)
C=C(C)[C@H]1CC2=C(O1)C(=O)c1cccc(OC)c1C2=O | 48 µg/mL | 280 µg/mL | 4.3 µg/mL (≈ 15.9 µM)
C=C(C)C1CC2=C(O1)C(=O)c1cccc(O)c1C2=O (stereo not given) | 80 µg/mL | 140 µg/mL | 
C=C(C)[C@@H]1OC2=C(C(=O)c3c(ccc(OC)c3OC)C2=O)[C@@H]1O | 47 µg/mL | > 1000 µg/mL | 3.7 µg/mL (≈ 11.7 µM)
CC[C@@]1(O)C(=O)OCc2c1cc1n(c2=O)Cc2cc3ccccc3nc2-1 [CAMPTOTHECIN] | 0.6 µg/mL | 110 µg/mL | 0.054 µg/mL (≈ 0.155 µM)
C=C(C)[C@H]1CC2=C(O1)C(=O)c1ccc(OC)c(OC)c1C2=O | 33 µg/mL | 120 µg/mL | 4.7 µg/mL (≈ 15.7 µM)
